Test results published in ChEMBL document CHEMBL4725305, “Optimizing the aryl-triazole of cjoc42 for enhanced gankyrin binding and anti-cancer activity” (Bioorg Med Chem Lett, 2020).
Calls of active or inactive are those of the source. The rule behind the calls is not given here.

What was measured:
[1] = molecular target: T1, 26S proteasome non-ATPase regulatory subunit 10 (Homo sapiens) (UniProt O75832); experiment: Binding affinity to gankyrin (unknown origin) assessed as increase in melting temperature at 300 uM by thermal shift assay
T1 sequence (whole entry): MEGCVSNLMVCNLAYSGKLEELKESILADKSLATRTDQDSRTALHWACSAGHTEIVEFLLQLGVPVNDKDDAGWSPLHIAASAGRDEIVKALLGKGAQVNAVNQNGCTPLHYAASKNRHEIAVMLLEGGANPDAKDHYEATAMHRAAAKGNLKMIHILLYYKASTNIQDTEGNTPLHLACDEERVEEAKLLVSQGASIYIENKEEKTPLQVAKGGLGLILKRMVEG
Summary of the method: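 Gankyrin (20 μM) incubated with test compound at 300 μM in protein thermal shift assay; denaturation temperature (T_m) measured and ΔT_m taken relative to protein without ligand. Vehicle control 5% DMSO; cjoc42 at 300 μM as reference control. Each compound tested in triplicate.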

Hep3B = experiment: Cytotoxicity against human Hep3B cells assessed as reduction in cell viability incubated for 72 hrs by MTT assay
HepG2 = experiment: Cytotoxicity against human HepG2 cells assessed as reduction in cell viability incubated for 72 hrs by MTT assay; format: functional, cell-based; conditions: HepG2, 72 h
Summary of the method: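 Hep3B and HepG2 cells incubated 24 h before drug addition, then exposed to compound for 72 h at 37 °C, 5% CO2; proliferation read by MTT assay and IC50 derived; tested up to 100 μM.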

[2] = molecular target: T1, 26S proteasome non-ATPase regulatory subunit 10 (Homo sapiens); experiment: Potency index, ratio of change in melting temperature of Cjoc42 to change in melting temperature of compound for binding affinity to gankyrin (unknown origin) assessed as increase in melting temperature at 300 uM by thermal shift assay
Summary of the method: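 Gankyrin (20 μM) with compound at 300 μM in thermal shift assay, run in triplicate; ΔT_m of each compound compared with that of cjoc42 (300 μM) tested in parallel as positive control; 5% DMSO vehicle.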

A549 = experiment: Cytotoxicity against human A549 cells assessed as reduction in cell viability incubated for 48 hrs by MTT assay; format: functional, cell-based; conditions: A549, 48 h
Summary of the method: (§1)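 A549 and MDA-MB-231 cells incubated 24 h before drug addition, then exposed to compound for 48 h at 37 °C, 5% CO2; proliferation read by MTT assay and IC50 derived; tested up to 100 μM.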

MDA-MB-231 = experiment: Cytotoxicity against human MDA-MB-231 cells assessed as reduction in cell viability incubated for 48 hrs by MTT assay; format: functional, cell-based; conditions: MDA-MB-231, 48 h; summary of the method: as §1

Row | Compound | Activity [1] | also measured
1 | Cc1ccc(S(=O)(=O)OCCCc2cn(-c3ccccc3-c3ccccc3)nn2)cc1 | Active | 
2 | Cc1ccc(S(=O)(=O)OCCCc2cn(-c3cccc(C(F)(F)F)c3)nn2)cc1 | Active | 
3 | CCc1cccc(-n2cc(CCCOS(=O)(=O)c3ccc(C)cc3)nn2)c1 | Active | 
4 | CCc1ccccc1-n1cc(CCCOS(=O)(=O)c2ccc(C)cc2)nn1 | inactive | 
5 | Cc1ccc(S(=O)(=O)OCCCc2cn(-c3ccccc3F)nn2)cc1 | inactive | 
6 | Cc1ccc(S(=O)(=O)OCCCc2cn(-c3ccc(I)cc3)nn2)cc1 | inactive | 
7 | Cc1ccc(S(=O)(=O)OCCCc2cn(-c3ccccc3C(F)(F)F)nn2)cc1 | Active | 
8 | CCc1ccc(-n2cc(CCCOS(=O)(=O)c3ccc(C)cc3)nn2)cc1 | inactive | 
9 | N#Cc1cccc(-n2cc(CCCOS(=O)(=O)c3ccc(-c4ccccc4)cc3)nn2)c1 | inactive | 
10 | COC(=O)c1ccccc1-n1cc(CCCOS(=O)(=O)c2ccc(C)cc2)nn1 | inactive | 
11 | Cc1ccc(S(=O)(=O)OCCCc2cn(-c3ccc(-c4ccccc4)cc3)nn2)cc1 | inactive | 
12 | Cc1ccc(S(=O)(=O)OCCCc2cn(-c3ccc(C#N)cc3)nn2)cc1 | inactive | 
13 | Cc1ccc(S(=O)(=O)OCCCc2cn(-c3ccncc3)nn2)cc1 | inactive | 
14 | Cc1ccc(S(=O)(=O)OCCCc2cn(-c3ccc(F)cc3)nn2)cc1 | inactive | 
15 | Cc1ccc(S(=O)(=O)OCCCc2cn(-c3cccc(C#N)c3)nn2)cc1 | Active | IC50 (Hep3B): 44.9 µM; IC50 (HepG2): > 100 µM; Ratio [2]: 6; IC50 (A549): > 100 µM; IC50 (MDA-MB-231): > 100 µM
16 | Cc1ccc(S(=O)(=O)OCCCc2cn(-c3ccc(C(C)C)cc3)nn2)cc1 | inactive | 
17 | COC(=O)c1ccc(-n2cc(CCCOS(=O)(=O)c3ccc(-c4ccccc4)cc3)nn2)cc1 |  | IC50 (Hep3B): 26 µM
18 | N#Cc1cccc(-n2cc(CCCOS(=O)(=O)c3ccc(I)cc3)nn2)c1 | inactive | 

Row | Compound | Activity [1] | also measured
19 | Cc1ccc(S(=O)(=O)OCCCc2cn(-c3ccc(Br)cc3)nn2)cc1 | Active | 
20 | Cc1ccc(-n2cc(CCCOS(=O)(=O)c3ccc(C)cc3)nn2)cc1 | Active | IC50 (Hep3B): > 100 µM; IC50 (HepG2): > 100 µM; Ratio [2]: 3; IC50 (A549): 79.9 µM; IC50 (MDA-MB-231): 36.6 µM
21 | Cc1ccc(S(=O)(=O)OCCCc2cn(-c3ccc(C(F)(F)F)cc3)nn2)cc1 | Active | IC50 (Hep3B): 42.7 µM; IC50 (HepG2): 42.6 µM; IC50 (A549): > 100 µM; IC50 (MDA-MB-231): > 100 µM
22 | Cc1ccc(S(=O)(=O)OCCCc2cn(-c3ccccn3)nn2)cc1 | inactive | 
23 | COc1ccc(-n2cc(CCCOS(=O)(=O)c3ccc(I)cc3)nn2)cc1 | inactive | 
24 | Cc1ccc(S(=O)(=O)OCCCc2cn(-c3ccccc3C)nn2)cc1 | Active | 
25 | COc1ccc(-n2cc(CCCOS(=O)(=O)c3ccc(-c4ccccc4)cc3)nn2)cc1 | inactive | 
26 | Cc1ccc(S(=O)(=O)OCCCc2cn(-c3cccc(Br)c3)nn2)cc1 | Active | 
27 | Cc1ccc(S(=O)(=O)OCCCc2cn(-c3nccs3)nn2)cc1 | inactive | 
28 | Cc1ccc(S(=O)(=O)OCCCc2cn(-c3cccc(C)c3)nn2)cc1 | Active | 
29 | Cc1ccc(S(=O)(=O)OCCCc2cn(-c3ccccc3C#N)nn2)cc1 | inactive | 
30 | COc1cccc(-n2cc(CCCOS(=O)(=O)c3ccc(C)cc3)nn2)c1 | Active | 
31 | Cc1ccc(S(=O)(=O)OCCCc2cn(-c3cccc(F)c3)nn2)cc1 | Active | IC50 (Hep3B): 82.1 µM; IC50 (HepG2): 61.8 µM; Ratio [2]: 5; IC50 (A549): > 100 µM; IC50 (MDA-MB-231): > 100 µM
32 | COc1ccccc1-n1cc(CCCOS(=O)(=O)c2ccc(C)cc2)nn1 | Active | 
33 | COc1ccc(-n2cc(CCCOS(=O)(=O)c3ccc(C)cc3)nn2)cc1 | Active | IC50 (Hep3B): > 100 µM; IC50 (HepG2): > 100 µM; IC50 (A549): 74.6 µM; IC50 (MDA-MB-231): 72.8 µM
34 | Cc1ccc(S(=O)(=O)OCCCc2cn(-c3ccc(Cl)cc3)nn2)cc1 | Active | 
35 | COC(=O)c1ccc(-n2cc(CCCOS(=O)(=O)c3ccc(C)cc3)nn2)cc1 |  | IC50 (Hep3B): > 100 µM; IC50 (HepG2): > 100 µM; IC50 (A549): > 100 µM; IC50 (MDA-MB-231): > 100 µM
36 | Cc1ccc(S(=O)(=O)OCCCc2cn(-c3cccnc3)nn2)cc1 | inactive | 
